System: Fibroblast
Experiment: Multiplex assay against human fibroblast
Type: toxicity, cell-based
In short: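 On a CQ1 microscope at 37°C and 5% CO2, live cells were imaged after compound addition. They had been stained at seeding with Hoechst33342, BioTracker Green Microtubule Cytoskeleton Dye, MitoTracker Red and Annexin V Alexa Fluor 680. CellPathfinder machine-learning gating assigned cells to Hoechst high-intensity objects or normal cells, normal cells to healthy, pyknosed or fragmented nuclei, and pyknosed cells to mitotic or apoptotic. Tubulin, mitochondrial-mass and membrane-permeability phenotypes are per cents of healthy-nucleus cells.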

[1] = 12 h, 1 µM, compound concentration 1 uM, replicate 1
[2] = 12 h, 1 µM, compound concentration 1 uM, replicate 2
[3] = 12 h, 10 µM, compound concentration 10 uM, replicate 1
[4] = 12 h, 10 µM, compound concentration 10 uM, replicate 2
[5] = 24 h, 1 µM, compound concentration 1 uM, replicate 1
[6] = 24 h, 1 µM, compound concentration 1 uM, replicate 2
[7] = 24 h, 10 µM, compound concentration 10 uM, replicate 1
[8] = 24 h, 10 µM, compound concentration 10 uM, replicate 2
[9] = 48 h, 1 µM, compound concentration 1 uM, replicate 1
[10] = 48 h, 1 µM, compound concentration 1 uM, replicate 2
[11] = 48 h, 10 µM, compound concentration 10 uM, replicate 1
[12] = 48 h, 10 µM, compound concentration 10 uM, replicate 2

In the case of CN(C)c1ccnc2sc3c(=O)n(N4CCCCCC4)cnc3c12, the “Population Apoptotic (%)” value [1] was 42%, the “Population Fragmented Nuclei (%)” value [1] was 17% and the “Population Healthy Nuclei (%)” value [1] was 64%. For the same compound, the “Population Hoechst High Intensity Objects (%)” value [1] was 3%, the “Population Membrane Permeable-Phenotype (%)” value [1] was 1% and the “Population Mitochondria Different-Phenotype (%)” value [1] was 3%. The “Population Mitotic Cells (%)” value [1] was 57%, the “Population Normal (%)” value [1] was 96% and the “Population Pyknosed Nuclei (%)” value [1] was 18%. The “Population Tubulin-Different-Phenotype (%)” value [1] was 29%, the “Total Cell Count” value [1] was 144 and the “Population Apoptotic (%)” value [2] was 30%. For the same compound, the “Population Fragmented Nuclei (%)” value [2] was 28%, the “Population Healthy Nuclei (%)” value [2] was 51% and the “Population Hoechst High Intensity Objects (%)” value [2] was 6%. For the same compound, the “Population Membrane Permeable-Phenotype (%)” value [2] was 10%, the “Population Mitotic Cells (%)” value [2] was 70% and the “Population Normal (%)” value [2] was 93%. For the same compound, the “Population Pyknosed Nuclei (%)” value [2] was 19%, the “Population Tubulin-Different-Phenotype (%)” value [2] was 44% and the “Total Cell Count” value [2] was 162. The “Population Apoptotic (%)” value [3] was 44%, the “Population Fragmented Nuclei (%)” value [3] was 14% and the “Population Healthy Nuclei (%)” value [3] was 58%. For the same compound, the “Population Hoechst High Intensity Objects (%)” value [3] was 5%, the “Population Membrane Permeable-Phenotype (%)” value [3] was 1% and the “Population Mitochondria Different-Phenotype (%)” value [3] was 14%. For the same compound, the “Population Mitotic Cells (%)” value [3] was 55%, the “Population Normal (%)” value [3] was 94% and the “Population Pyknosed Nuclei (%)” value [3] was 27%. The “Population Tubulin-Different-Phenotype (%)” value [3] was 75%, the “Total Cell Count” value [3] was 141 and the “Population Apoptotic (%)” value [4] was 49%. For the same compound, the “Population Fragmented Nuclei (%)” value [4] was 31%, the “Population Healthy Nuclei (%)” value [4] was 30% and the “Population Hoechst High Intensity Objects (%)” value [4] was 7%. The “Population Membrane Permeable-Phenotype (%)” value [4] was 12%, the “Population Mitotic Cells (%)” value [4] was 50% and the “Population Normal (%)” value [4] was 92%. The “Population Pyknosed Nuclei (%)” value [4] was 38%, the “Total Cell Count” value [4] was 145 and the “Population Apoptotic (%)” value [5] was 48%. The “Population Fragmented Nuclei (%)” value [5] was 11%, the “Population Healthy Nuclei (%)” value [5] was 67% and the “Population Hoechst High Intensity Objects (%)” value [5] was 3%. The “Population Membrane Permeable-Phenotype (%)” value [5] was 0%, the “Population Mitochondria Different-Phenotype (%)” value [5] was 3% and the “Population Mitotic Cells (%)” value [5] was 51%. For the same compound, the “Population Normal (%)” value [5] was 96%, the “Population Pyknosed Nuclei (%)” value [5] was 21% and the “Population Tubulin-Different-Phenotype (%)” value [5] was 27%. For the same compound, the “Total Cell Count” value [5] was 143, the “Population Apoptotic (%)” value [6] was 50% and the “Population Fragmented Nuclei (%)” value [6] was 24%. For the same compound, the “Population Healthy Nuclei (%)” value [6] was 55%, the “Population Hoechst High Intensity Objects (%)” value [6] was 2% and the “Population Membrane Permeable-Phenotype (%)” value [6] was 10%. The “Population Mitochondria Different-Phenotype (%)” value [6] was 2%, the “Population Mitotic Cells (%)” value [6] was 50% and the “Population Normal (%)” value [6] was 97%. The “Population Pyknosed Nuclei (%)” value [6] was 19%, the “Population Tubulin-Different-Phenotype (%)” value [6] was 49% and the “Total Cell Count” value [6] was 146. For the same compound, the “Population Apoptotic (%)” value [7] was 57%, the “Population Fragmented Nuclei (%)” value [7] was 13% and the “Population Healthy Nuclei (%)” value [7] was 58%. The “Population Hoechst High Intensity Objects (%)” value [7] was 5%, the “Population Membrane Permeable-Phenotype (%)” value [7] was 0% and the “Population Mitochondria Different-Phenotype (%)” value [7] was 18%. The “Population Mitotic Cells (%)” value [7] was 42%, the “Population Normal (%)” value [7] was 94% and the “Population Pyknosed Nuclei (%)” value [7] was 28%. The “Population Tubulin-Different-Phenotype (%)” value [7] was 63%, the “Total Cell Count” value [7] was 130 and the “Population Apoptotic (%)” value [8] was 30%. The “Population Fragmented Nuclei (%)” value [8] was 35%, the “Population Healthy Nuclei (%)” value [8] was 41% and the “Population Hoechst High Intensity Objects (%)” value [8] was 8%. The “Population Membrane Permeable-Phenotype (%)” value [8] was 22%, the “Population Mitochondria Different-Phenotype (%)” value [8] was 24% and the “Population Mitotic Cells (%)” value [8] was 69%. The “Population Normal (%)” value [8] was 91%, the “Population Pyknosed Nuclei (%)” value [8] was 22% and the “Population Tubulin-Different-Phenotype (%)” value [8] was 85%. The “Total Cell Count” value [8] was 128, the “Population Apoptotic (%)” value [9] was 64% and the “Population Fragmented Nuclei (%)” value [9] was 19%. For the same compound, the “Population Healthy Nuclei (%)” value [9] was 70%, the “Population Hoechst High Intensity Objects (%)” value [9] was 2% and the “Population Membrane Permeable-Phenotype (%)” value [9] was 0%. For the same compound, the “Population Mitochondria Different-Phenotype (%)” value [9] was 0%, the “Population Mitotic Cells (%)” value [9] was 35% and the “Population Normal (%)” value [9] was 97%. For the same compound, the “Population Pyknosed Nuclei (%)” value [9] was 10%, the “Population Tubulin-Different-Phenotype (%)” value [9] was 30% and the “Total Cell Count” value [9] was 143. The “Population Apoptotic (%)” value [10] was 36%, the “Population Fragmented Nuclei (%)” value [10] was 36% and the “Population Healthy Nuclei (%)” value [10] was 49%. For the same compound, the “Population Hoechst High Intensity Objects (%)” value [10] was 3%, the “Population Membrane Permeable-Phenotype (%)” value [10] was 6% and the “Population Mitochondria Different-Phenotype (%)” value [10] was 2%. For the same compound, the “Population Mitotic Cells (%)” value [10] was 63%, the “Population Normal (%)” value [10] was 96% and the “Population Pyknosed Nuclei (%)” value [10] was 14%. The “Population Tubulin-Different-Phenotype (%)” value [10] was 41%, the “Total Cell Count” value [10] was 157 and the “Population Apoptotic (%)” value [11] was 73%. The “Population Fragmented Nuclei (%)” value [11] was 22%, the “Population Healthy Nuclei (%)” value [11] was 47% and the “Population Hoechst High Intensity Objects (%)” value [11] was 8%. The “Population Membrane Permeable-Phenotype (%)” value [11] was 0%, the “Population Mitochondria Different-Phenotype (%)” value [11] was 25% and the “Population Mitotic Cells (%)” value [11] was 26%. For the same compound, the “Population Normal (%)” value [11] was 91%, the “Population Pyknosed Nuclei (%)” value [11] was 30% and the “Population Tubulin-Different-Phenotype (%)” value [11] was 76%. The “Total Cell Count” value [11] was 138, the “Population Apoptotic (%)” value [12] was 50% and the “Population Fragmented Nuclei (%)” value [12] was 47%. The “Population Healthy Nuclei (%)” value [12] was 42%, the “Population Hoechst High Intensity Objects (%)” value [12] was 6% and the “Population Membrane Permeable-Phenotype (%)” value [12] was 19%. The “Population Mitochondria Different-Phenotype (%)” value [12] was 13%, the “Population Mitotic Cells (%)” value [12] was 50% and the “Population Normal (%)” value [12] was 93%. For the same compound, the “Population Pyknosed Nuclei (%)” value [12] was 9%, the “Population Tubulin-Different-Phenotype (%)” value [12] was 86% and the “Total Cell Count” value [12] was 131.
